Values after ≈ are worked out from the molar mass of the structure shown.
Tests used:
Staphylococcus aureus [1] = assay: Antibacterial activity against Staphylococcus aureus ATCC 6538 after 24 hrs by microdilution method; format: functional; conditions: ATCC 6538, 24 h
Method in brief: (§1)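 Broth microdilution in 96-well plates. Bacterial suspensions were adjusted in sterile saline to 1.0 × 10⁵ CFU/ml, prepared daily and kept at 4 °C. Compound was added to LB broth with 1.0 × 10⁴ CFU per well and shaken at 160 rpm for 24 h at […] (so in the source). MIC is the lowest concentration with no visible growth under a binocular microscope. OD655 was also read. Duplicate, repeated three times.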

Bacillus cereus [2] = assay: Antibacterial activity against clinical isolate of Bacillus cereus after 24 hrs by microdilution method; format: functional; method in brief: as §1
Micrococcus flavus [3] = assay: Antibacterial activity against Micrococcus flavus ATCC 10240 after 24 hrs by microdilution method; format: functional; conditions: ATCC 10240, 24 h; method in brief: as §1
Listeria monocytogenes [4] = assay: Antibacterial activity against Listeria monocytogenes NCTC 7973 after 24 hrs by microdilution method; format: functional; conditions: NCTC 7973, 24 h; method in brief: as §1
Pseudomonas aeruginosa [5] = assay: Antibacterial activity against Pseudomonas aeruginosa ATCC 27853 after 24 hrs by microdilution method; format: functional; conditions: ATCC 27853, 24 h; method in brief: as §1
Salmonella typhimurium [6] = assay: Antibacterial activity against Salmonella Typhimurium ATCC 13311 after 24 hrs by microdilution method; format: functional, Salmonella enterica subsp. enterica serovar Typhimurium; conditions: Salmonella enterica, ATCC 13311, 24 h; method in brief: as §1
Escherichia coli [7] = assay: Antibacterial activity against Escherichia coli ATCC 35210 after 24 hrs by microdilution method; format: functional; conditions: ATCC 35210, 24 h; method in brief: as §1
Enterococcus faecalis [8] = assay: Antibacterial activity against Enterococcus faecalis isolated from human after 24 hrs by microdilution method; format: functional; method in brief: as §1
Staphylococcus aureus [9] = assay: Antibacterial activity against Staphylococcus aureus ATCC 6538 incubated for 24 hrs followed by serial sub-cultivation for 24 hrs by microdilution method; format: functional; conditions: ATCC 6538, 24 h
Method in brief: (§2)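 MBC: after the 24 h LB broth microdilution (1.0 × 10⁴ CFU per well, 160 rpm), wells were serially sub-cultured into fresh broth plates and incubated a further 24 h. MBC is the lowest concentration with no visible growth, taken as 99.5% killing of the original inoculum. Duplicate, repeated three times.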

Bacillus cereus [10] = assay: Antibacterial activity against clinical isolate of Bacillus cereus incubated for 24 hrs followed by serial sub-cultivation for 24 hrs by microdilution; format: functional; method in brief: as §2
Micrococcus flavus [11] = assay: Antibacterial activity against Micrococcus flavus ATCC 10240 incubated for 24 hrs followed by serial sub-cultivation for 24 hrs by microdilution; format: functional; conditions: ATCC 10240, 24 h; method in brief: as §2
Listeria monocytogenes [12] = assay: Antibacterial activity against Listeria monocytogenes NCTC 7973 incubated for 24 hrs followed by serial sub-cultivation for 24 hrs by microdilution; format: functional; conditions: NCTC 7973, 24 h; method in brief: as §2
Pseudomonas aeruginosa [13] = assay: Antibacterial activity against Pseudomonas aeruginosa ATCC 27853 incubated for 24 hrs followed by serial sub-cultivation for 24 hrs by microdilution; format: functional; conditions: ATCC 27853, 24 h; method in brief: as §2
Salmonella typhimurium [14] = assay: Antibacterial activity against Salmonella Typhimurium ATCC 13311 incubated for 24 hrs followed by serial sub-cultivation for 24 hrs by microdilution; format: functional, Salmonella enterica subsp. enterica serovar Typhimurium; conditions: Salmonella enterica, ATCC 13311, 24 h; method in brief: as §2
Escherichia coli [15] = assay: Antibacterial activity against Escherichia coli ATCC 35210 incubated for 24 hrs followed by serial sub-cultivation for 24 hrs by microdilution; format: functional; conditions: ATCC 35210, 24 h; method in brief: as §2
Enterococcus faecalis [16] = assay: Antibacterial activity against Enterococcus faecalis isolated from human incubated for 24 hrs followed by serial sub-cultivation for 24 hrs by microdilution; format: functional; method in brief: as §2
Aspergillus ochraceus [17] = assay: Antifungal activity against Aspergillus ochraceus ATCC 12066 after 72 hrs by serial dilution technique; format: functional; conditions: ATCC 12066, 72 h
Method in brief: (§3)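 Modified microdilution in 96-well plates. Fungi were kept on malt agar at 4 °C. Spores were washed off in sterile 0.85% saline with 0.1% Tween 80. Compounds were dissolved at 1 mg/ml in 5% DMSO with 0.1% Tween 80 and added to malt broth with inoculum. Plates were shaken at 160 rpm for 72 h at 28 °C. Duplicate, repeated three times.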

Aspergillus niger [18] = assay: Antifungal activity against Aspergillus niger ATCC 6275 after 72 hrs by serial dilution technique; format: functional; conditions: ATCC 6275, 72 h; method in brief: as §3
Aspergillus flavus [19] = assay: Antifungal activity against Aspergillus flavus ATCC 9643 after 72 hrs by serial dilution technique; format: functional; conditions: ATCC 9643, 72 h; method in brief: as §3
Talaromyces funiculosus [20] = assay: Antifungal activity against Penicillium funiculosum ATCC 36839 after 72 hrs by serial dilution technique; format: functional; conditions: ATCC 36839, 72 h; method in brief: as §3
Penicillium ochrochloron [21] = assay: Antifungal activity against Penicillium ochrochloron ATCC 9112 after 72 hrs by serial dilution technique; format: functional; conditions: ATCC 9112, 72 h; method in brief: as §3
Trichoderma viride [22] = assay: Antifungal activity against Trichoderma viride IAM 5061 after 72 hrs by serial dilution technique; format: functional; conditions: IAM 5061, 72 h; method in brief: as §3
Candida albicans [23] = assay: Antifungal activity against Candida albicans isolated from human after 72 hrs by serial dilution technique; format: functional; method in brief: as §3
Aspergillus ochraceus [24] = assay: Antifungal activity against Aspergillus ochraceus ATCC 12066 incubated for 72 hrs followed by serial sub-cultivation for 72 hrs by serial dilution technique; format: functional; conditions: ATCC 12066, 72 h
Method in brief: (§4)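 MFC: material from 72 h malt broth microdilution wells was serially sub-cultured into fresh broth plates and incubated a further 72 h at 28 °C. Fungicidal concentration is taken from growth after sub-culture. Duplicate, repeated three times.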

Aspergillus fumigatus [25] = assay: Antifungal activity against Aspergillus fumigatus isolated from human incubated for 72 hrs followed by serial sub-cultivation for 72 hrs by serial dilution technique; format: functional; method in brief: as §4
Aspergillus niger [26] = assay: Antifungal activity against Aspergillus niger ATCC 6275 incubated for 72 hrs followed by serial sub-cultivation for 72 hrs by serial dilution technique; format: functional; conditions: ATCC 6275, 72 h; method in brief: as §4
Aspergillus flavus [27] = assay: Antifungal activity against Aspergillus flavus ATCC 9643 incubated for 72 hrs followed by serial sub-cultivation for 72 hrs by serial dilution technique; format: functional; conditions: ATCC 9643, 72 h; method in brief: as §4
Talaromyces funiculosus [28] = assay: Antifungal activity against Penicillium funiculosum ATCC 36839 incubated for 72 hrs followed by serial sub-cultivation for 72 hrs by serial dilution technique; format: functional; conditions: ATCC 36839, 72 h; method in brief: as §4
Penicillium ochrochloron [29] = assay: Antifungal activity against Penicillium ochrochloron ATCC 9112 incubated for 72 hrs followed by serial sub-cultivation for 72 hrs by serial dilution technique; format: functional; conditions: ATCC 9112, 72 h; method in brief: as §4
Trichoderma viride [30] = assay: Antifungal activity against Trichoderma viride IAM 5061 incubated for 72 hrs followed by serial sub-cultivation for 72 hrs by serial dilution technique; format: functional; conditions: IAM 5061, 72 h; method in brief: as §4
Candida albicans [31] = assay: Antifungal activity against Candida albicans isolated from human incubated for 72 hrs followed by serial sub-cultivation for 72 hrs by serial dilution technique; format: functional; method in brief: as §4
Pseudomonas aeruginosa [32] = assay: Ratio of ampicillin MIC to compound MIC for Pseudomonas aeruginosa ATCC 27853; format: functional
Aspergillus ochraceus [33] = assay: Ratio of bifonazole to compound for Aspergillus ochraceus ATCC 12066; format: functional
Aspergillus niger [34] = assay: Ratio of bifonazole to compound for Aspergillus niger ATCC 6275; format: functional
Talaromyces funiculosus [35] = assay: Ratio of bifonazole to compound for Penicillium funiculosum ATCC 36839; format: functional
Penicillium ochrochloron [36] = assay: Ratio of bifonazole to compound for Penicillium ochrochloron ATCC 9112; format: functional
Trichoderma viride [37] = assay: Ratio of bifonazole to compound for Trichoderma viride IAM 5061; format: functional
Candida albicans [38] = assay: Ratio of bifonazole to compound for Candida albicans isolated from human; format: functional
Aspergillus ochraceus [39] = assay: Ratio of ketoconazole to compound for Aspergillus ochraceus ATCC 12066; format: functional
Aspergillus fumigatus [40] = assay: Ratio of ketoconazole to compound for Aspergillus fumigatus isolated from human; format: functional
Penicillium ochrochloron [41] = assay: Ratio of ketoconazole to compound for Penicillium ochrochloron ATCC 9112; format: functional
Candida albicans [42] = assay: Ratio of ketoconazole to compound for Candida albicans isolated from human; format: functional
Aspergillus ochraceus [43] = assay: Antifungal activity against Aspergillus ochraceus after 72 hrs by serial dilution technique

## CCNc1nc(C)c(C(=O)/C=C/c2cccc(Cl)c2)s1
Staphylococcus aureus [1]
  MIC: 98 µM (≈ 30.1 µg/mL)
Bacillus cereus [2]
  MIC: 49.1 µM (≈ 15.1 µg/mL)
Micrococcus flavus [3]
  MIC: 32.7 µM (≈ 10 µg/mL)
Listeria monocytogenes [4]
  MIC: 98 µM (≈ 30.1 µg/mL)
Pseudomonas aeruginosa [5]
  MIC: 65.3 µM (≈ 20 µg/mL)
Salmonella typhimurium [6]
  MIC: 49.1 µM (≈ 15.1 µg/mL)
Escherichia coli [7]
  MIC: 49.1 µM (≈ 15.1 µg/mL)
Enterococcus faecalis [8]
  MIC: 49.1 µM (≈ 15.1 µg/mL)
Staphylococcus aureus [9]
  MBC: 98 µM (≈ 30.1 µg/mL)
Bacillus cereus [10]
  MBC: 65.3 µM (≈ 20 µg/mL)
Micrococcus flavus [11]
  MBC: 81.7 µM (≈ 25.1 µg/mL)
Listeria monocytogenes [12]
  MBC: 114 µM (≈ 35.1 µg/mL)
Pseudomonas aeruginosa [13]
  MBC: 81.7 µM (≈ 25.1 µg/mL)
Salmonella typhimurium [14]
  MBC: 65.3 µM (≈ 20 µg/mL)
Escherichia coli [15]
  MBC: 65.3 µM (≈ 20 µg/mL)
Enterococcus faecalis [16]
  MBC: 65.3 µM (≈ 20 µg/mL)
Aspergillus ochraceus [17]
  MIC: 65.3 µM (≈ 20 µg/mL)
Aspergillus niger [18]
  MIC: 65.3 µM (≈ 20 µg/mL)
Aspergillus flavus [19]
  MIC: 65.3 µM (≈ 20 µg/mL)
Talaromyces funiculosus [20]
  MIC: 32.7 µM (≈ 10 µg/mL)
Penicillium ochrochloron [21]
  MIC: 65.3 µM (≈ 20 µg/mL)
Trichoderma viride [22]
  MIC: 32.7 µM (≈ 10 µg/mL)
Candida albicans [23]
  MIC: 32.7 µM (≈ 10 µg/mL)
Aspergillus ochraceus [24]
  MFC: 81.7 µM (≈ 25.1 µg/mL)
Aspergillus fumigatus [25]
  MFC: 65.3 µM (≈ 20 µg/mL)
Aspergillus niger [26]
  MFC: 81.7 µM (≈ 25.1 µg/mL)
Aspergillus flavus [27]
  MFC: 81.7 µM (≈ 25.1 µg/mL)
Talaromyces funiculosus [28]
  MFC: 65.3 µM (≈ 20 µg/mL)
Penicillium ochrochloron [29]
  MFC: 81.7 µM (≈ 25.1 µg/mL)
Trichoderma viride [30]
  MFC: 65.3 µM (≈ 20 µg/mL)
Candida albicans [31]
  MFC: 65.3 µM (≈ 20 µg/mL)
Pseudomonas aeruginosa [32]
  Ratio: 10
Aspergillus ochraceus [33]
  Ratio: 10
Aspergillus niger [34]
  Ratio: 10
Talaromyces funiculosus [35]
  Ratio: 10
Penicillium ochrochloron [36]
  Ratio: 10
Trichoderma viride [37]
  Ratio: 10
Candida albicans [38]
  Ratio: 10
Aspergillus ochraceus [39]
  Ratio: 10
Aspergillus fumigatus [40]
  Ratio: 10
Penicillium ochrochloron [41]
  Ratio: 10
Candida albicans [42]
  Ratio: 10
Aspergillus ochraceus [43]
  MIC: 32.7 µM (≈ 10 µg/mL)

— ChEMBL document CHEMBL1926569, “Novel (E)-1-(4-methyl-2-(alkylamino)thiazol-5-yl)-3-arylprop-2-en-1-ones as potent antimicrobial agents” (2011)
